Screening data as filed in PubChem BioAssay.
Only some compounds are listed: those with a hit (about 4.3% of all), similar ones and a draw of the others.
OX1R antag-1: antagonists of human orexin 1 receptor. O43613. CHO/OX1R cells, Fluo-8 calcium fluorescence, orexin A. inhibition, % at 5 µM. 0.43% of 330,000 active. AID 434989;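 active means inhibition above its plate's threshold, mean inhibition of all tested compounds on the plate plus 3 SD, cut at about 37% in these data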;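 further: 0% = orexin A challenge wells and 100% = SB-334867-A antagonist wells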
Target sequence (O43613 whole entry, looked up): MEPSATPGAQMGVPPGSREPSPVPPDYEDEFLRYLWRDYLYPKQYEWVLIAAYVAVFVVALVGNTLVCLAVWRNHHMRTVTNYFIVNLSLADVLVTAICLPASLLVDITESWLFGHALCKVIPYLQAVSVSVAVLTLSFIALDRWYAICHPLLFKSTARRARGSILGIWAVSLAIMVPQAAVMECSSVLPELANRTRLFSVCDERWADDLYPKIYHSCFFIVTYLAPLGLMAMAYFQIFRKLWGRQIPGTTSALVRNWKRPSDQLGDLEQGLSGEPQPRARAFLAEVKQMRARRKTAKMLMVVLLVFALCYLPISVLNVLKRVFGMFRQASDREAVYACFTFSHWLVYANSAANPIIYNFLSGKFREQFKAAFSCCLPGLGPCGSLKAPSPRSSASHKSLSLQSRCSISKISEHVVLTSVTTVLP
TAAR1 antag: human TAAR1 antagonism. 1.5% of 360,000 active. Q96RJ0. AID 624466. CHO RD-HGA16 TAAR1, Fluo-8 calcium fluorescence, antagonist. inhibition, % at 3 µM;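 active means inhibition above a per-plate cutoff, the mean inhibition of test compounds on that plate plus 3 SD, cut at about 49% in these data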;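 further: 0% = DMSO plus EC80 beta-PEA response and 100% = DMSO alone without agonist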
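Material: CHO RD-HGA16 cells bearing hTAAR1; compound dosing: one-point dosing, 3 µM nominal final; schedule: dye loading 75 min at 37 °C, then 30 min room temperature; measured by: calcium fluorescence with Fluo-8; control set: vehicle and agonist controls; replication: n of 1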
CHO parental Ca: counter-screen for OX1R antagonists: effect in parental CHO cells; parental CHO-K1, ATP-induced calcium, Fluo-8 fluorescence; inhibition, % at 5.6 µM; 0.63% of 330,000 active; AID 463079;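 active means inhibition above that plate's mean sample inhibition plus 3 SD, cut at about 26% in these data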;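 further: 0% = ATP-challenged DMSO wells and 100% = DMSO wells without ATP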
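Material: parental CHO cells / Compound: single nominal dose of 5.6 µM per compound / Signal: Fluo-8 fluorescence / Replicates: singlicate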
GalR3 antag: blocks the human galanin receptor 3 | O60755 | HEK293 GalR3-CNG cAMP membrane potential fluorescence; galR3 body fused to GalR1 C-terminus | inhibition, % at 3 µM | 0.44% of 360,000 active | AID 651719;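 active means inhibition above the screen-wide average plus 3 SD, cut at about 13% in these data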;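 further: forskolin and galanin both at EC90 stimulate the cells; cAMP rise reported by CNG channel membrane potential dye signal; 0% = forskolin plus galanin with DMSO and 100% = forskolin alone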
TAAR1 ag: human TAAR1 agonism | Q96RJ0 | CHO RD-HGA16 TAAR1, Fluo-8 calcium fluorescence; vehicle wells 0%, saturating PEA agonist 100% | activation, % at 3 µM | 0.99% of 360,000 active | AID 624467;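 active means activation above the mean activation of all test compounds in the run plus 3 SD, cut at about 38% in these data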
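System: CHO-derived RD-HGA16 cells with stable Gα16 and human TAAR1. Times: 17-24 h plating, Fluo-8 75 min 37 °C, 30 min RT. Measured by: calcium-sensitive Fluo-8 signal, excitation 470-495, emission 515-575 nm. Read-out basis: % activation relative to PEA EC100 response. Control set: DMSO and PEA EC100. Repeats: no replicates (n 1).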
OX1R antag-2: blocks the human orexin 1 receptor; OX1R-expressing cells, FRET antagonist read-out; inhibition, % at 6.6 µM; AID 485270; 1.8% of 330,000 active; O43613; in the data active means inhibition mostly above about 38%, no sharp cut-off; inactive means mostly below about 40%;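 further: 0% = agonist challenge alone and 100% = reference antagonist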
Numbers without * were called inactive.

`Cc1ccccc1SCC(=O)OCC(=O)Nc1sccc1C(N)=O` gave OX1R antag-1 24, TAAR1 antag 49*, CHO parental Ca 23, GalR3 antag -5, TAAR1 ag 16 and OX1R antag-2 29.
`CCn1c(C)nc2cc(C(=O)OC(C(F)(F)C(F)F)C(F)(F)C(F)F)ccc21` gave OX1R antag-1 66*, TAAR1 antag 35, CHO parental Ca 26, GalR3 antag -2, TAAR1 ag 7 and OX1R antag-2 32.
Screening CN(c1ccccc1)S(=O)(=O)c1cccc(NC(=O)c2cccc(C#N)c2)c1 returned OX1R antag-1 -3, TAAR1 antag 66*, CHO parental Ca 0, GalR3 antag -8, TAAR1 ag 21 and OX1R antag-2 2.
`CN(C)c1nc(N)nc(-c2nc3ccccc3s2)n1` gave OX1R antag-1 -12, TAAR1 antag 0, CHO parental Ca -28, GalR3 antag -5, TAAR1 ag 6 and OX1R antag-2 58*.
`CCNC(=O)C1CCCN(Cc2cc(C(F)(F)F)ccc2Cl)CC1` (stereo not drawn) gave TAAR1 antag -2, GalR3 antag -4 and TAAR1 ag 3.
Screening C#CCOCCOCCOCCNc1nc(N2CCN(C(=O)CCCCCCCCCCNC(=O)Cn3cc(CCCCCN)nn3)CC2)nc(N2CCN(C(=O)CCCCCCCCCCNC(=O)Cn3cc(C[C@@H](C)O)nn3)CC2)n1 returned OX1R antag-1 13, CHO parental Ca 41* and OX1R antag-2 -19.
Screening CC(C)CC(=O)Nc1ccc(C(=O)COC(=O)Cc2n[nH]c(=O)c3ccccc23)cc1 returned OX1R antag-1 -15, TAAR1 antag -3, CHO parental Ca -18, GalR3 antag -5, TAAR1 ag 12 and OX1R antag-2 0.
Screening O=C1N[C@H](Cc2ccccc2)COC(=O)[C@H](Cc2ccc(F)cc2)CC/C=C/C[C@@H]1CC(=O)N(CCO)Cc1ccccc1 returned OX1R antag-1 3, TAAR1 antag 64*, CHO parental Ca -16, GalR3 antag -5, TAAR1 ag 44* and OX1R antag-2 11.
O=C(Nc1cccc2ccccc12)/C(=C/c1cccc([N+](=O)[O-])c1)NC(=O)c1cccs1 was read as OX1R antag-1 20, TAAR1 antag 29, CHO parental Ca -10, GalR3 antag -12, TAAR1 ag 7 and OX1R antag-2 67.
For Cc1ccc(C(C(=O)NCc2ccccc2)N(Cc2cccs2)C(=O)c2ccc3c(c2)OCCO3)cc1 (stereo not drawn) the results were OX1R antag-1 13, TAAR1 antag 64*, CHO parental Ca 6, GalR3 antag -5, TAAR1 ag 16 and OX1R antag-2 58*.
O=C(CSc1ccccn1)N/N=C/c1cccc([N+](=O)[O-])c1 was read as OX1R antag-1 -21, TAAR1 antag 20, CHO parental Ca -9, GalR3 antag 1, TAAR1 ag 0 and OX1R antag-2 42.
`Cn1c(SCC(=O)NC2CCS(=O)(=O)C2)nc2ccccc21` (stereo not drawn) gave OX1R antag-1 -8, TAAR1 antag 6, CHO parental Ca 0, GalR3 antag -4, TAAR1 ag 2 and OX1R antag-2 2.
`Cc1ccc(S(=O)(=O)N2CCN(C)CC2)c2nsnc12` gave OX1R antag-1 9, TAAR1 antag -6, CHO parental Ca 0, GalR3 antag -9, TAAR1 ag -3 and OX1R antag-2 50*.
For CCOC(=O)NCc1ccc(S(=O)(=O)Nc2ccc(C)cc2)cc1 the results were OX1R antag-1 -1, TAAR1 antag -1, CHO parental Ca -8, GalR3 antag -3, TAAR1 ag 44* and OX1R antag-2 7.
Screening CN(C(=O)c1ccc(NC(=O)Cc2ccc([N+](=O)[O-])cc2)cc1)C1CCCC1 returned OX1R antag-1 3, TAAR1 antag 38, CHO parental Ca 5, GalR3 antag -5, TAAR1 ag 48* and OX1R antag-2 -1.
Screening CC(C)N(C)c1ncnc2c1ncn2[C@H]1CN(CCN2CCOCC2)C[C@@H](CO)O1 returned TAAR1 antag 9, GalR3 antag -4 and TAAR1 ag 0.
`Cc1ccccc1N=Nc1ccc(O)c2ncccc12` gave OX1R antag-1 26, TAAR1 antag 13, CHO parental Ca 44, GalR3 antag -5, TAAR1 ag 4 and OX1R antag-2 13.
For CCOc1ccc(/C=N/OCC(=O)NC(c2ccccc2)c2ccccc2)cc1 the results were OX1R antag-1 2, TAAR1 antag 53*, CHO parental Ca 26, GalR3 antag -7, TAAR1 ag 28 and OX1R antag-2 11.
COc1ccccc1NC(=O)COC(=O)c1ccc2c(c1)nc(C)n2-c1ccccc1 was read as OX1R antag-1 -12, TAAR1 antag -7, CHO parental Ca -19, GalR3 antag -2, TAAR1 ag 3 and OX1R antag-2 19.
COc1ccc(/C=N/NC(=O)c2cc(-c3cccn3C)n[nH]2)cc1OC was read as OX1R antag-1 -10, TAAR1 antag -13, CHO parental Ca -6, GalR3 antag 3, TAAR1 ag 5 and OX1R antag-2 24.
For CC(=O)OCCN1C(=O)c2cccc3cc([N+](=O)[O-])cc(c23)C1=O the results were OX1R antag-1 -3, CHO parental Ca -14 and OX1R antag-2 69*.
Cc1ccccc1S(=O)(=O)N1C(c2ccc(Cl)c(Cl)c2)CC=C(C(=O)O)C1c1cccc(Br)c1 (stereo not drawn) was read as TAAR1 antag 21, GalR3 antag -3 and TAAR1 ag -2.
Screening COCCN(C(=O)COC(=O)/C=C/c1cccc(OC)c1)c1c(N)n(CC(C)C)c(=O)[nH]c1=O returned TAAR1 antag -18, GalR3 antag -3 and TAAR1 ag 1.
Cc1cc2nc(-c3ccc(F)cc3)c(CC3CCCCC3)n2c(C)c1Br was read as TAAR1 antag -5, GalR3 antag -6 and TAAR1 ag 1.
`O=C(Nc1cccc([N+](=O)[O-])c1)Nc1cccc([N+](=O)[O-])c1` gave OX1R antag-1 -11, TAAR1 antag -8, CHO parental Ca 34*, GalR3 antag -4, TAAR1 ag 12 and OX1R antag-2 45.
Screening CN(C)C1(CN=Cc2cc(Cl)cc([N+](=O)[O-])c2O)CCCCC1 returned OX1R antag-1 -12, TAAR1 antag -15, CHO parental Ca -8, GalR3 antag -10, TAAR1 ag 5 and OX1R antag-2 43*.
For CC(=O)N(C)c1ccc(N=Nc2c(C)[nH]n(C(N)=S)c2=O)cc1 the results were OX1R antag-1 -1, TAAR1 antag -8, CHO parental Ca -1, GalR3 antag -2, TAAR1 ag 2 and OX1R antag-2 56*.
